Here are results for one compound from ChEMBL document CHEMBL5252537, “Usnic Acid Benzylidene Analogues as Potent Mechanistic Target of Rapamycin Inhibitors for the Control of Breast Malignancies” (J Nat Prod, 2017).

What is called IC50 is the midpoint of a concentration-inhibition curve.

Active and inactive are the calls of the source. The rule behind the calls is not given here.

The subject of one test is BT-474. As to the kind of experiment: Antiproliferative activity against human BT-474 cells incubated for 72 hrs by MTT assay. In kind it is functional, cell-based. The settings on record: BT-474, 72 h. A digest of the protocol:
(§1)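 Cells seeded at 5 × 10^3/well and allowed to attach overnight, then washed with PBS. Compound diluted from 10 mM DMSO stock into medium (100 ng/mL HGF added for c-Met-expressing cells), in triplicate, 72 h at 37 °C. MTT added for 4 h, formazan dissolved in DMSO, absorbance read at 570 nm. Cell numbers taken from a standard curve; IC50 calculated.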

For a further test, the system named is SK-BR-3. As to the kind of experiment: Antiproliferative activity against human SK-BR-3 cells incubated for 72 hrs by MTT assay. The settings on record: SK-BR-3, 72 h. In kind it is functional, cell-based. A digest of the protocol: as §1
Background: Tetrazolium assays rely on reduction of a dye to a coloured formazan, in cell work by metabolically active cells.

The subject of test [1] is MCF7. As to the kind of experiment: Antiproliferative activity against human MCF7 cells incubated for 72 hrs by MTT assay. In kind it is functional, cell-based. The settings on record: MCF7, 72 h. A digest of the protocol:
as §1

Another test has as its system T47D. As to the kind of experiment: Antiproliferative activity against human T47D cells incubated for 72 hrs by MTT assay. The class given is functional, cell-based. The essentials: as §1
Another test relates to MDA-MB-468. Briefly: Antiproliferative activity against human MDA-MB-468 cells incubated for 72 hrs by MTT assay. The class given is functional, cell-based. Particulars: MDA-MB-468, 72 h. The essentials:
as §1

Test [2] deals with MDA-MB-231. Briefly: Antiproliferative activity against human MDA-MB-231 cells incubated for 72 hrs by MTT assay. In kind it is functional, cell-based. The settings on record: MDA-MB-231, 72 h. A digest of the protocol: as §1
The target in test [3] is Serine/threonine-protein kinase mTOR (Homo sapiens) (UniProt P42345). As to the kind of experiment: Inhibition of mTOR in human MDA-MB-231 cells assessed as reduction in phosphorylated 4E-BP1 level at 15 to 25 uM by Western blot analysis. In kind it is cell-based. Particulars: dose 15-25 µM. A digest of the protocol: (§2)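 Cells seeded at 5 × 10^5 per 100 mm dish and allowed to attach overnight. Treated with compound or DMSO for 72 h (HGF 100 ng/mL added for MDA-MB-231). Lysed in RIPA buffer with protease inhibitors. 30 μg protein run on SDS-PAGE, transferred to PVDF, blocked in 5% BSA/TBST. Primary antibodies overnight at 4 °C, HRP secondary antibodies, chemiluminescent detection.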

The target is the same in test [4]. Briefly: Inhibition of mTOR in human MDA-MB-231 cells assessed as reduction in p-S6K level at 15 to 25 uM by Western blot analysis. The class given is cell-based. Particulars: dose 15-25 µM. The essentials:
as §2
(In general: Immunoblotting shows a protein as a band on a membrane.)

The target is the same in test [5]. As to the kind of experiment: Inhibition of mTOR in human […] cells assessed as reduction in phosphorylated 4E-BP1 level at 15 to 25 uM by Western blot analysis. In kind it is cell-based. The settings on record: MCF7, dose 15-25 µM. The essentials: as §2
Test [6] shares this target. As to the kind of experiment: Inhibition of mTOR in human […] cells assessed as reduction in p-S6K level at 15 to 25 uM by Western blot analysis. The settings on record: MCF7, dose 15-25 µM. The class given is cell-based. A digest of the protocol:
as §2

Test [7] has as its system MDA-MB-231. As to the kind of experiment: Induction of autophagy in human MDA-MB-231 cells assessed as increase in beclin-1 level by Western blotting analysis. The settings on record: dose 15-25 µM. The class given is functional, cell-based. The essentials: as §2
The test system of test [8] is MCF7. As to the kind of experiment: Induction of autophagy in human MCF7 cells assessed as increase in beclin-1 level by Western blotting analysis. The settings on record: dose 15-25 µM. The class given is functional, cell-based. A digest of the protocol:
as §2

The test system of test [9] is MDA-MB-231. As to the kind of experiment: Induction of autophagy in human MDA-MB-231 cells assessed as increase in LC3 level by Western blotting analysis. The settings on record: dose 15-25 µM. The class given is functional, cell-based. A digest of the protocol: as §2
Test [10] deals with MCF7. As to the kind of experiment: Induction of autophagy in human MCF7 cells assessed as increase in LC3 level by Western blotting analysis. In kind it is functional, cell-based. Particulars: dose 15-25 µM. The essentials:
as §2

Test [11] addresses T1, mTORC2 (Homo sapiens) (UniProt P42345+Q6R327+Q9BVC4+Q9BPZ7). As to the kind of experiment: Inhibition of mTORC2 in human MDA-MB-231 cells assessed as reduction in Akt phosphorylation at Ser473 residue at 15 to 25 uM by Western blot analysis. In kind it is cell-based. The settings on record: dose 15-25 µM. A digest of the protocol:
as §2

Test [12] deals with T1, mTORC2 (Homo sapiens). Briefly: Inhibition of mTORC2 in human MCF7 cells assessed as reduction in Akt phosphorylation at Ser473 residue at 15 to 25 uM by Western blot analysis. In kind it is cell-based. Particulars: dose 15-25 µM. The essentials:
as §2

Test [13] relates to MDA-MB-231. Briefly: Antimigratory activity in human MDA-MB-231 cells assessed as inhibition of cell migration after 23 hrs by scratch wound healing assay. In kind it is functional, cell-based. A digest of the protocol: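 Cells seeded at 1 × 10^5/well and grown to a confluent monolayer, then scratched with a 200 μL pipet tip. Held 5 h in serum-free medium, then given medium with HGF (100 ng/mL) plus compound or DMSO. Norstictic acid (15 μM) was the positive control. Wound width photographed at 0 h and followed up to 24 h; cells MeOH-fixed. Percent migration from wound thickness versus DMSO wells; IC50 calculated.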

Test [14] concerns MDA-MB-231. Briefly: Anti-invasive activity in human MDA-MB-231 cells after 24 hrs […]. The class given is functional, cell-based. The settings on record: MDA-MB-231, 24 h.

As for `CC(=O)C1=C(O)C=C2Oc3c(C(C)=O)c(O)c(C)c(O)c3[C@]2(C)C1=O` [(-)-USNIC ACID], the IC50 was determined as 15.1 µM in the test on BT-474; 14.4 µM in the test with SK-BR-3; 11.2 µM in the test with MCF7 [1]; 15.9 µM in the test with T47D; 13.7 µM with MDA-MB-468; 13.1 µM in the test on MDA-MB-231 [2]. The IC50 in the test with MDA-MB-231 [13] (MDA-MB-231, 23 h) came out at 13.7 µM; in the test on MDA-MB-231 [14], 14.2 µM. Also, the inhibition result (in test [3]; in test [4]; in test [5]; in test [6]; on mTORC2 (Homo sapiens) [11]; on mTORC2 (Homo sapiens) [12]) was “Active” each time. Further, the Activity entry with MDA-MB-231 [7], in the test with MCF7 [8], in the test with MDA-MB-231 [9], in the test with MCF7 [10] and with MDA-MB-231 [13] was “Dose-Dependent Effect” throughout.
